pIC50: −log10 of the molar value. Calls of active or inactive are those of the source. No cut-off for these calls is given here.
Experiments:
SK-OV-3 = test: Antitumor activity against human SKOV3 cells after 48 hrs by sulforhodamine B assay; assay type: functional; details: SK-OV-3, 48 h
Procedure, shortened: (§1)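 NCI-60 screen, adherent lines: grown in RPMI 1640 with 5% FBS and 2 mM L-glutamine. Seeded at 5,000–40,000 cells/well by doubling time and preincubated 24 h at 37 °C, 5% CO2, with time-zero plates TCA-fixed. Five concentrations (10-fold or half-log) given for 48 h. Fixed with cold TCA (10% final), then SRB-stained and read at A515. GI50 is 50% reduction of net protein increase versus control.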

NCI/ADR-RES = test: Antitumor activity against human NCI/ADR-RES cells after 48 hrs by sulforhodamine B assay; assay type: functional; procedure, shortened: as §1
DU-145 = test: Antitumor activity against human DU145 cells after 48 hrs by sulforhodamine B assay; assay type: functional; details: DU-145, 48 h; procedure, shortened: as §1
LOX IMVI = test: Antitumor activity against human LOXIMVI cells after 48 hrs by sulforhodamine B assay; assay type: functional; procedure, shortened: as §1
786-0 = test: Antitumor activity against human 786-0 cells after 48 hrs by sulforhodamine B assay; assay type: functional; details: 786-0, 48 h; procedure, shortened: as §1
MDA-MB-231 = test: Antitumor activity against human MDA-MB-231 cells after 48 hrs by sulforhodamine B assay; assay type: functional; details: MDA-MB-231, 48 h; procedure, shortened: as §1
SK-MEL-5 = test: Antitumor activity against human SK-MEL-5 cells after 48 hrs by sulforhodamine B assay; assay type: functional; details: SK-MEL-5, 48 h; procedure, shortened: as §1
MCF7 [1] = test: Cytotoxic activity against drug-sensitive Pgp-, MRP1-deficient human MCF7 cells after 48 hrs by sulforhodamine B assay; details: MCF7, 48 h
KM12 = test: Antitumor activity against human KM12 cells after 48 hrs by sulforhodamine B assay; assay type: functional; details: KM12, 48 h; procedure, shortened: as §1
M14 = test: Antitumor activity against human M14 cells after 48 hrs by sulforhodamine B assay; assay type: functional; details: M14, 48 h; procedure, shortened: as §1
OVCAR-5 = test: Antitumor activity against human OVCAR5 cells after 48 hrs by sulforhodamine B assay; assay type: functional; details: OVCAR-5, 48 h; procedure, shortened: as §1
COLO 205 = test: Antitumor activity against human COLO205 cells after 48 hrs by sulforhodamine B assay; assay type: functional; details: COLO 205, 48 h; procedure, shortened: as §1
OVCAR-8 = test: Antitumor activity against human OVCAR8 cells after 48 hrs by sulforhodamine B assay; assay type: functional; details: OVCAR-8, 48 h; procedure, shortened: as §1
RPMI-8226 = test: Antitumor activity against human RPMI8226 cells after 48 hrs by sulforhodamine B assay; assay type: functional; details: RPMI-8226, 48 h
Procedure, shortened: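 NCI-60 screen, suspension lines: grown in RPMI 1640 with 5% FBS and 2 mM L-glutamine. Seeded at 5,000–40,000 cells/well and preincubated 24 h at 37 °C, 5% CO2, with time-zero plates fixed. Five concentrations (10-fold or half-log) given for 48 h. Settled cells fixed with 80% TCA (16% final), then SRB-stained and read at 515 nm. GI50 is from the net growth relative to time zero and control.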

MCF7 [2] = test: Antitumor activity against human MCF7 cells after 48 hrs by sulforhodamine B assay; assay type: functional; details: MCF7, 48 h; procedure, shortened: as §1
HCC 2998 = test: Antitumor activity against human HCC2998 cells after 48 hrs by sulforhodamine B assay; assay type: functional; details: HCC 2998, 48 h; procedure, shortened: as §1
U-251 = test: Antitumor activity against human U251 cells after 48 hrs by sulforhodamine B assay; assay type: functional; details: U-251, 48 h
Procedure, shortened: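 NCI-60 panel lines grown in RPMI 1640 with 5% FBS and 2 mM L-glutamine. Cells plated at 5,000–40,000/well by doubling time, given 24 h before drug, then exposed to five concentrations for 48 h at 37 °C. Time-zero plates fixed with TCA. Cells fixed with TCA, stained with 0.4% SRB, read at 515 nm. GI50 = 50% reduction in net protein increase versus control.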

BT-549 = test: Antitumor activity against human BT549 cells after 48 hrs by sulforhodamine B assay; assay type: functional; details: BT-549, 48 h; procedure, shortened: as §1
SNB-75 = test: Antitumor activity against human SNB75 cells after 48 hrs by sulforhodamine B assay; assay type: functional; details: SNB-75, 48 h; procedure, shortened: as §1
SN12C = test: Antitumor activity against human SN12C cells after 48 hrs by sulforhodamine B assay; assay type: functional; procedure, shortened: as §1
Bos taurus = organism: Bos taurus; test: Effect on bovine brain microtubule depolymerization assessed as decrease in absorbance at wavelength 340 nm after 15 mins
Procedure, shortened: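 Bovine brain tubulin purified by three assembly/disassembly cycles followed by ion exchange. Tubulin at 2.5 mg/mL […] in 1 M glutamate, pH 6.6, with 4% DMSO, preincubated with compound at 0 °C for 15 min. 0.5 mM GTP then added and samples warmed to 37 °C. A340 monitored about 60 min.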

HOP-62 = test: Antitumor activity against human HOP62 cells after 48 hrs by sulforhodamine B assay; assay type: functional; details: HOP-62, 48 h; procedure, shortened: as §1
[3] = target: Multidrug resistance-associated protein 1 (Homo sapiens, UniProt P33527); test: Reversal of MRP1-mediated multidrug resistance in human MCF7/VP cells assessed as enhancement of cytotoxicity of vincristine after 48 hrs by sulforhodamine B assay; assay type: cell-based
Multidrug resistance-associated protein 1, sequence (P33527 whole entry): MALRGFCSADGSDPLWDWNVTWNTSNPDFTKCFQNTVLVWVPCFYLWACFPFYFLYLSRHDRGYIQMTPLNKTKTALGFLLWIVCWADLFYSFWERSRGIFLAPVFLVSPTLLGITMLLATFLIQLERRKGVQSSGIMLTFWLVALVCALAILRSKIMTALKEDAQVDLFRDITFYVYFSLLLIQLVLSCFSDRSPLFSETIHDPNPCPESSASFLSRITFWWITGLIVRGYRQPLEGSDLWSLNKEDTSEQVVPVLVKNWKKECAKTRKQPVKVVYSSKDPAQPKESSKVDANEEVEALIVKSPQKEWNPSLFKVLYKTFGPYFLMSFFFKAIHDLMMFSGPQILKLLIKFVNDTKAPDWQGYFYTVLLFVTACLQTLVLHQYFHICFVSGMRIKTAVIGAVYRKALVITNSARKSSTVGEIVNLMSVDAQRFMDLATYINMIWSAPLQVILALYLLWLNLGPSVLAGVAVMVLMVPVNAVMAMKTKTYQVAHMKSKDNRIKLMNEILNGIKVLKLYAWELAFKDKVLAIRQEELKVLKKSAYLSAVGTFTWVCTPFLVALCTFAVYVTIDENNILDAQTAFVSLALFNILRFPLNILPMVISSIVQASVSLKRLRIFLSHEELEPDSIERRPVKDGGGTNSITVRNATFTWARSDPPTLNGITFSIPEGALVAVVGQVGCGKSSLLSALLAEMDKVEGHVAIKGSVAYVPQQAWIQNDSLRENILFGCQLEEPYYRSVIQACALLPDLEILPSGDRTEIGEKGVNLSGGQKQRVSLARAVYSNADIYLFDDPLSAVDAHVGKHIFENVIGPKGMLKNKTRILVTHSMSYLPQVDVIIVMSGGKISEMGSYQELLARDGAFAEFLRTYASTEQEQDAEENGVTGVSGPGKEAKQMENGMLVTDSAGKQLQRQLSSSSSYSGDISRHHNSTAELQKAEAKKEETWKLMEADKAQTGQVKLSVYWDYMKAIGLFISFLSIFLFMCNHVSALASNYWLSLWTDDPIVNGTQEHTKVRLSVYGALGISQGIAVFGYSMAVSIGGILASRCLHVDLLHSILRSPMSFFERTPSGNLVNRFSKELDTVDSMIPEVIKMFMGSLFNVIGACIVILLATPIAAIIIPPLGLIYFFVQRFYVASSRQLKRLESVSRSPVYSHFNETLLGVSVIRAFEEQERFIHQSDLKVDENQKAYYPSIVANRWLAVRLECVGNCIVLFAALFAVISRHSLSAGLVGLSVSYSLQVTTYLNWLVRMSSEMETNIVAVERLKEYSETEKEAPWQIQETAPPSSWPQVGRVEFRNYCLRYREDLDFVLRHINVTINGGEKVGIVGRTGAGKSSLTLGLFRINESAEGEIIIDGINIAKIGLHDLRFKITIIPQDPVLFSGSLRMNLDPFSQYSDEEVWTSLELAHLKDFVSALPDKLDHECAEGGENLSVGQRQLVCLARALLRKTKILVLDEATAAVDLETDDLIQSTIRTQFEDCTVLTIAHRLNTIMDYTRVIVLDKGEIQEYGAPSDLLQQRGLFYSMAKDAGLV
Procedure, shortened: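 MCF-7/VP cells plated at ~15% confluency and allowed 24 h to attach. […] Survival by SRB binding. MRP1 Antagonism Score = % survival without vincristine / % survival with vincristine.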

SK-MEL-28 = test: Antitumor activity against human SK-MEL-28 cells after 48 hrs by sulforhodamine B assay; assay type: functional; details: SK-MEL-28, 48 h; procedure, shortened: as §1
NCI-H226 = test: Antitumor activity against human NCI-H226 cells after 48 hrs by sulforhodamine B assay; assay type: functional; details: NCI-H226, 48 h; procedure, shortened: as §1
OVCAR-4 = test: Antitumor activity against human OVCAR4 cells after 48 hrs by sulforhodamine B assay; assay type: functional; details: OVCAR-4, 48 h; procedure, shortened: as §1
HT-29 = test: Antitumor activity against human HT-29 cells after 48 hrs by sulforhodamine B assay; assay type: functional; details: HT-29, 48 h; procedure, shortened: as §1
HL-60(TB) = test: Antitumor activity against human HL-60(TB) cells after 48 hrs by sulforhodamine B assay; assay type: functional; details: HL-60, 48 h
Procedure, shortened: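 NCI-60 screen: cells grown in RPMI 1640 with 5% FBS and 2 mM L-glutamine, seeded at 5,000–40,000 cells/well and incubated 24 h at 37 °C, 5% CO2 before dosing. Five concentrations (10-fold or ½-log dilutions from DMSO stock), 48 h. Suspension cells fixed with 80% TCA (final 16%), stained with 0.4% SRB, A515 read. GI50 calculated against time-zero and control growth.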

A549 = test: Antitumor activity against human A549 cells after 48 hrs by sulforhodamine B assay; assay type: functional; details: A549, 48 h; procedure, shortened: as §1

SMILES: COc1cc(CCc2cn(Cc3ccccc3)c3nc(N)nc(C)c23)c(OC)c(OC)c1OC
- GI50 (SK-OV-3): 2.98 µM
- GI50 (NCI/ADR-RES): 2.02 µM
- GI50 (DU-145): 2.5 µM
- GI50 (LOX IMVI): 5.29 µM
- GI50 (786-0): 4.5 µM
- GI50 (MDA-MB-231): 3.69 µM
- GI50 (SK-MEL-5): 1.46 µM
- pIC50 (MCF7 [1]): 4.62
- GI50 (KM12): 3.33 µM
- GI50 (M14): 3.33 µM
- GI50 (OVCAR-5): 11.9 µM
- GI50 (COLO 205): 2.8 µM
- GI50 (OVCAR-8): 4.71 µM
- GI50 (RPMI-8226): 1.69 µM
- GI50 (MCF7 [2]): 1.05 µM
- GI50 (HCC 2998): 5.89 µM
- GI50 (U-251): 3.93 µM
- GI50 (BT-549): 9.75 µM
- GI50 (SNB-75): 2.25 µM
- GI50 (SN12C): 6.86 µM
- Activity (Bos taurus): Active
- GI50 (HOP-62): 3.96 µM
- Activity [3]: Not Active
- GI50 (SK-MEL-28): 4.05 µM
- GI50 (NCI-H226): 4.27 µM
- GI50 (OVCAR-4): 8.83 µM
- GI50 (HT-29): 3.6 µM
- GI50 (HL-60(TB)): 2.06 µM
- GI50 (A549): 5.33 µM

Source: ChEMBL document CHEMBL1806466, “2-Amino-4-methyl-5-phenylethyl substituted-7-N-benzyl-pyrrolo[2,3-d]pyrimidines as novel antitumor antimitotic agents that also reverse tumor resistance” (Bioorg Med Chem, 2011)
